Experimental data from ChEMBL document CHEMBL3994580, “A novel class of α-glucosidase and HMG-CoA reductase inhibitors from Ganoderma leucocontextum and the anti-diabetic properties of ganomycin I in KK-Ay mice” (Eur J Med Chem, 2017).
pIC50: −log10 of the molar value. Active and inactive are the calls of the source. The calls are words filed in the database; no cut-off is given here.

Experiments:
[1] = Inhibition of baker's yeast alpha-glucosidase using p-nitrophenyl alpha-D-glucopyranoside as substrate preincubated for 10 mins followed by substrate addition measured for 15 mins; set-up: species or system Saccharomyces cerevisiae
Outline: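 Baker's yeast α-glucosidase with pNPG, read at 405 nm. Control contained phosphate buffer in place of compound, and blank contained buffer in place of enzyme.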

[2] = target: T1, 3-hydroxy-3-methylglutaryl-coenzyme A reductase (Sus scrofa) (UniProt Q1W675); assay: (§1) Inhibition of HMG-CoA reductase in pig liver microsomes using HMG-CoA as substrate preincubated for 5 mins followed by NADPH addition measured after 15 mins by colorimetric method
T1 sequence (whole entry): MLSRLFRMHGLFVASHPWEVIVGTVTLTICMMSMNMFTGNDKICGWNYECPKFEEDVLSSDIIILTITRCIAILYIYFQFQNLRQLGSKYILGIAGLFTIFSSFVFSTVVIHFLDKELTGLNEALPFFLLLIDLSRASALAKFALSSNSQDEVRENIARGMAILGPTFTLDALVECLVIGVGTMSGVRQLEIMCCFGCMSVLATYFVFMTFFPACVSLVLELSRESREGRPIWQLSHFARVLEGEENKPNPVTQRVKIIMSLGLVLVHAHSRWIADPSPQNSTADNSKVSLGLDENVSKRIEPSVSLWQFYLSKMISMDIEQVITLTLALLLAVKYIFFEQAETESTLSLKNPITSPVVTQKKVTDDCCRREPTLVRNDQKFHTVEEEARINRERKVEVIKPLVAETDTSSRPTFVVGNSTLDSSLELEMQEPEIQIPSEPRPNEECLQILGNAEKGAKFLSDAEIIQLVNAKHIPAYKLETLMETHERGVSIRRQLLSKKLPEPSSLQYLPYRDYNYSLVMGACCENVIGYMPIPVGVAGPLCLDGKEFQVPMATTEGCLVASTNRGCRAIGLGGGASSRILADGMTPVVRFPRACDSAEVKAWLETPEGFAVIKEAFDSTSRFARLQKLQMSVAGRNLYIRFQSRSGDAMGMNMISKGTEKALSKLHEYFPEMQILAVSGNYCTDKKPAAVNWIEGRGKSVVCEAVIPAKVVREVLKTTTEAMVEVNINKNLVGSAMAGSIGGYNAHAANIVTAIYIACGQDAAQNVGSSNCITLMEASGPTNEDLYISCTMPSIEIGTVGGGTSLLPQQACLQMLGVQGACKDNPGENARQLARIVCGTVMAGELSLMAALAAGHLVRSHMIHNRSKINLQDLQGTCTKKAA
Outline: (§2)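 HMG-CoA reductase activity followed by absorbance at 340 nm. Blank had potassium phosphate buffer instead of enzyme, and control had buffer instead of compound. Percent inhibition calculated from blank-corrected OD.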

[3] = target: T2, 3-hydroxy-3-methylglutaryl-coenzyme A reductase (Sus scrofa, UniProt Q1W675); assay: as §1; outline: as §2
T2 sequence (Q1W675 whole entry): T1 sequence (whole entry)

[4] = Inhibition of alpha-glucosidase in rat small intestinal mucosa assessed as reduction in glucose production using p-nitrophenyl alpha-D-glucopyranoside as substrate measured after 40 mins by glucose oxidase assay
Outline: (§3)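 Rat small intestinal mucosa enzyme. Compound in DMSO mixed with substrate (maltose, sucrose or pNPG) and enzyme in 0.1 M phosphate buffer pH 6.9, incubated 40 min. Glucose released measured by glucose oxidase kit at 550 nm. Blank lacked enzyme, control lacked compound. Percent inhibition calculated from blank-corrected OD.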

[5] = system: Saccharomyces cerevisiae; assay: Non-competitive inhibition of baker's yeast alpha-glucosidase using varying levels of p-nitrophenyl alpha-D-glucopyranoside as substrate preincubated for 10 mins followed by substrate addition measured for 15 mins by Lineweaver-Burk plot analysis
Outline: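 Kinetics with inhibitor at 0.3 to 1 μM against α-glucosidase. pNPG at 2, 4, 6 and 8 μM. Initial velocities measured with and without inhibitor, and inhibition type assigned from Michaelis-Menten and Lineweaver-Burk plots.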

[6] = Inhibition of maltase in rat small intestinal mucosa assessed as reduction in glucose production using maltose as substrate measured after 40 mins by glucose oxidase assay; outline: as §3
[7] = target: Sucrase-isomaltase, intestinal (Rattus norvegicus, UniProt P23739); assay: Inhibition of sucrase in rat small intestinal mucosa assessed as reduction in glucose production using sucrose as substrate measured after 40 mins by glucose oxidase assay; outline: as §3
[8] = system: Mus musculus; assay: Antidiabetic activity in KK-Ay diabetic mouse model assessed as reduction in blood glucose level after 4 hrs fasting at 10 mg/kg/day administered via oral gavage once daily measured on day 3 post dose; type: functional, organism-based
Outline: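 KK-Ay mice on high-fat diet, gavaged once daily (1 or 5 mg/kg; rosiglitazone 10 mg/kg). Blood glucose monitored sequentially after 4 h fasting. Mean ± SEM, n = 8, compared with the KK-Ay model group.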

[9] = system: Mus musculus; assay: Hypolipidemic activity in KK-Ay diabetic mouse model assessed as reduction in serum total cholesterol level at 10 mg/kg/day administered via oral gavage once daily for 21 days; type: functional, organism-based
Outline: (§4)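 Male KK-Ay mice (8 weeks old) on high-fat diet with water ad libitum, dosed by gavage once daily for 21 days (1 or 5 mg/kg test; rosiglitazone 10 mg/kg); female C57BL/6J mice as normal controls. Blood collected at study end. Serum lipids, insulin and glucose measured per cited method. ISI calculated from fasting blood glucose and fasting insulin. Mean ± SEM, n = 7-8.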

[10] = system: Mus musculus; assay: Decrease in hepatocyte hypertrophy in KK-Ay diabetic mouse model at 10 mg/kg/day administered via oral gavage once daily for 21 days by haematoxylin and eosin staining based microscopic or morphometric method; type: functional, organism-based
Outline: (§5)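 At study end, liver and abdominal white adipose tissue were fixed in 10% formaldehyde PBS (pH 7.4), paraffin-embedded, sectioned and stained with haematoxylin/eosin. Sections were assessed by microscopy or morphometry at 20×.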

[11] = system: Mus musculus; assay: Toxicity in KK-Ay diabetic mouse model assessed as changes in body weight at 10 mg/kg/day administered via oral gavage once daily for 21 days measured every 3 days during compound dosing; type: organism-based; conditions: in vivo
Outline: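 In high-fat-fed KK-Ay mice gavaged once daily for 21 days, individual body weight and cage food consumption were recorded every 3 days. Mean ± SEM, n = 8.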

[12] = system: Mus musculus; assay: Antidiabetic activity in KK-Ay diabetic mouse model assessed as reduction in free diet blood glucose level at 10 mg/kg/day administered via oral gavage once daily measured on day 3 post dose; type: functional, organism-based
Outline: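 Non-fasted (free diet) blood glucose was tracked serially in high-fat-fed KK-Ay mice given daily gavage doses (1 or 5 mg/kg; rosiglitazone 10 mg/kg). Mean ± SEM, n = 8.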

[13] = system: Mus musculus; assay: Antidiabetic activity in KK-Ay diabetic mouse model assessed as reduction in blood glucose level at 10 mg/kg/day administered via oral gavage once daily measured on day 19 at 30 to 60 mins post insulin challenge by insulin tolerance test; type: functional, organism-based
Outline: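 ITT on day 19 of treatment: after 4 h fasting, insulin 0.6 U·kg-1 given intraperitoneally. Glycaemia was sampled from the tail tip before and at set times after injection, and the AUC was computed. Mean ± SEM, n = 8.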

[14] = system: Mus musculus; assay: Effect on serum AST level in KK-Ay diabetic mouse model at 10 mg/kg/day administered via oral gavage once daily for 21 days; type: functional, organism-based; outline: as §4
[15] = system: Mus musculus; assay: Hypoglycemic activity in KK-Ay diabetic mouse model assessed as increase in liver hepatic glycogen level at 10 mg/kg/day administered via oral gavage once daily for 4 weeks; type: functional, organism-based
[16] = system: Mus musculus; assay: Decrease in lipid droplet accumulation in liver in KK-Ay diabetic mouse model at 10 mg/kg/day administered via oral gavage once daily for 21 days by haematoxylin and eosin staining based microscopic or morphometric method; type: functional, organism-based; outline: as §5
[17] = system: Mus musculus; assay: Hypolipidemic activity in KK-Ay diabetic mouse model assessed as reduction in serum triglyceride level at 10 mg/kg/day administered via oral gavage once daily for 21 days; type: functional, organism-based; outline: as §4
[18] = system: Mus musculus; assay: Decrease in size of adipocytes in abdominal white adipose tissue in KK-Ay diabetic mouse model at 10 mg/kg/day administered via oral gavage once daily for 21 days by haematoxylin and eosin staining based microscopic or morphometric method; type: functional, organism-based; outline: as §5
[19] = system: Mus musculus; assay: Antidiabetic activity in KK-Ay diabetic mouse model assessed as reduction in serum insulin level at 10 mg/kg/day administered via oral gavage once daily for 21 days; type: functional, organism-based; outline: as §4
[20] = system: Mus musculus; assay: Hypolipidemic activity in KK-Ay diabetic mouse model assessed as reduction in serum NEFA level at 10 mg/kg/day administered via oral gavage once daily for 21 days; type: functional, organism-based; outline: as §4
[21] = system: Mus musculus; assay: Antidiabetic activity in KK-Ay diabetic mouse model assessed as reduction in blood glucose level at 10 mg/kg/day administered via oral gavage once daily for 21 days measured at 30 to 60 mins post glucose challenge by oral glucose tolerance test; type: functional, organism-based
Outline: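 OGTT on day 21 of daily gavage dosing in KK-Ay mice. Blood glucose read at time points including 30 and 60 min, and the AUC was calculated. Mean ± SEM, n = 8.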

[22] = system: Mus musculus; assay: Antidiabetic activity in KK-Ay diabetic mouse model assessed as increase in insulin sensitivity index at 10 mg/kg/day administered via oral gavage once daily for 21 days; type: functional, organism-based; outline: as §4
[23] = system: Mus musculus; assay: Antidiabetic activity in KK-Ay diabetic mouse model assessed as reduction in HbA1C level at 10 mg/kg/day administered via oral gavage once daily for 21 days; type: functional, organism-based

Chain of Sucrase-isomaltase, intestinal (P23739 1-1013 limits assumed): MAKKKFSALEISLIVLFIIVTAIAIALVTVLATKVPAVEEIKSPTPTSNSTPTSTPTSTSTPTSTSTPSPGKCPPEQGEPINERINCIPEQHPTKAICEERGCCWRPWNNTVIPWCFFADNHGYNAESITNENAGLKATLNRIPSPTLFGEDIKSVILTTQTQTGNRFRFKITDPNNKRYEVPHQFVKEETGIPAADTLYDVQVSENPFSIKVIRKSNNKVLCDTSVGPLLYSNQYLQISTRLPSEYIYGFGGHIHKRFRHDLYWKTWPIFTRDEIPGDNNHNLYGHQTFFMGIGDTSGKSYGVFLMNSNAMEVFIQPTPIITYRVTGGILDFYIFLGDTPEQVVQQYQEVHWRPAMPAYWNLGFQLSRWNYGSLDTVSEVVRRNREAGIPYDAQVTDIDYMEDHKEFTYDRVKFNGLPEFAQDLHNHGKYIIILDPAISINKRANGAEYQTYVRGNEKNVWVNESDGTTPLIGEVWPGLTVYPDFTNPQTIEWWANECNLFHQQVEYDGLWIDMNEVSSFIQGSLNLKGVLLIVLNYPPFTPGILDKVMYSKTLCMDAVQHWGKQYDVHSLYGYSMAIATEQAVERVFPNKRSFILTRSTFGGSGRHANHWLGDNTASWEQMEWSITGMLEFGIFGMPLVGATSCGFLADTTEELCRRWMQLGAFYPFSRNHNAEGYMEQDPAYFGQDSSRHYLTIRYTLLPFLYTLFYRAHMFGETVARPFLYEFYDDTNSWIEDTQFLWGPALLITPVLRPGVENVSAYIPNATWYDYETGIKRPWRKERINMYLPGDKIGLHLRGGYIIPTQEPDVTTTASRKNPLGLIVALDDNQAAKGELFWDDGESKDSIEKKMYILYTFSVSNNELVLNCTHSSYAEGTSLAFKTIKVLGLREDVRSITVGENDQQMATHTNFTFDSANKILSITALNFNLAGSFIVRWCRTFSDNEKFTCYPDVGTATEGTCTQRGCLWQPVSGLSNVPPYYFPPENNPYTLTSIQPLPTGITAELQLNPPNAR
Chain of Sucrase-isomaltase, intestinal (P23739 1014-1841 limits assumed): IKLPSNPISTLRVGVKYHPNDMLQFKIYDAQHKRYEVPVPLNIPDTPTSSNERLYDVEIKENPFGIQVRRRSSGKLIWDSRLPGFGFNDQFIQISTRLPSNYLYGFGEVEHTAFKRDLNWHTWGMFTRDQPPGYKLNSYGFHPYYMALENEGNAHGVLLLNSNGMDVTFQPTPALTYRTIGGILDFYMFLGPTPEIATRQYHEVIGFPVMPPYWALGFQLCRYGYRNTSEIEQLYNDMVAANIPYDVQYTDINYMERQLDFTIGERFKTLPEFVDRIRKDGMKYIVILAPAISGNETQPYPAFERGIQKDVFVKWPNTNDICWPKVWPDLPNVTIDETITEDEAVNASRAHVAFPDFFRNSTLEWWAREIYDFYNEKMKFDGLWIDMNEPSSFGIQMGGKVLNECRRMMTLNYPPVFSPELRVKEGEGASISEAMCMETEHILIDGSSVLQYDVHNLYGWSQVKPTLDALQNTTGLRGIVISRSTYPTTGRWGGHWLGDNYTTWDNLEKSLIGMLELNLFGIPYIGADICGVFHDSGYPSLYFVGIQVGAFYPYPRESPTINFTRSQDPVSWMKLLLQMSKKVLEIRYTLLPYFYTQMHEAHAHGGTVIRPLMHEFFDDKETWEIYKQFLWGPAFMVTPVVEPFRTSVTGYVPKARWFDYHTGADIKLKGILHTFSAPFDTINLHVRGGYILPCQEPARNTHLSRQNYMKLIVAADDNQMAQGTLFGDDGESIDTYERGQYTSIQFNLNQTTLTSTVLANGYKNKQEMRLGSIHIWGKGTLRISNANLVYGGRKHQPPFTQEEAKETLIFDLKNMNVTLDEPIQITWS

Structure (SMILES)	pIC50 [1]	inhibition [2]	pIC50 [3]	pIC50 [4]	inhibition [5]	pIC50 [6]	pIC50 [7]	further results
C[C@H]1O[C@H](O[C@H]2[C@H](O)[C@@H](O)[C@@H](O[C@H]3[C@H](O)[C@@H](O)C(O)O[C@@H]3CO)O[C@@H]2CO)[C@H](O)[C@@H](O)[C@@H]1N[C@H]1C=C(CO)[C@@H](O)[C@H](O)[C@H]1O (stereo partly specified) [ACARBOSE]	3.56	–	–	–	–	–	–	–
CC(C)=CCC/C(C)=C/CC/C(=C/Cc1cc(O)ccc1O)C(=O)O [GANOMYCIN B]	5.80	Dose-dependent effect	4.53	5.23	Active	4.75	4.45	–
CC(C)=CCC/C(C)=C/CC/C(=C\Cc1cc(O)ccc1O)C(=O)O	< 4.00	–	< 4.00	< 4.00	–	< 4.00	< 4.00	–
COC1(c2cc(O)ccc2O)C=C(CC/C=C(\C)CC/C=C(\C)C=O)C(=O)O1 (stereo unspecified)	4.99	Dose-dependent effect	4.24	4.80	Active	4.62	< 4.00	–
C/C1=C/CC/C(=C/Cc2cc(O)ccc2O)C(=O)OC(C)(C)[C@H](O)CC1	5.20	–	< 4.00	5.44	Active	4.34	< 4.00	–
CC(C)=CCC/C(C)=C/CC/C(=C/C(=O)c1cc(O)ccc1O)C(=O)O	5.49	Dose-dependent effect	4.34	5.19	Active	4.74	< 4.00	–
CC(C)=CCC/C(C)=C/CCC(CC(=O)c1cc(O)ccc1O)C(=O)O (stereo unspecified) [FORNICIN C]	4.49	–	< 4.00	4.21	Active	4.34	< 4.00	–
C/C(C=O)=C\CC/C(C)=C/CCC1=C[C@H](c2cc(O)ccc2O)OC1=O	4.90	–	< 4.00	4.80	Active	4.10	< 4.00	–
CN(CCOc1ccc(CC2SC(=O)NC2=O)cc1)c1ccccn1 (stereo unspecified) [ROSIGLITAZONE]	–	–	–	–	–	–	–	Activity [8]: Active; Activity [9]: Active; Activity [10]: inactive; Activity [11]: Toxic; Activity [12]: Active; Activity [13]: Active; Activity [14]: inactive; Activity [15]: inactive; Activity [16]: inactive; Activity [17]: Active; Activity [18]: Active; Activity [19]: Active; Activity [20]: Active; Activity [21]: Active; Activity [22]: Active; Activity [23]: Active
